ChEMBL document CHEMBL1124912, “Inhibition of human leukocyte elastase. 3. Synthesis and activity of 3'-substituted cephalosporins” (J Med Chem, 1990)

Tests used:
[1] = target: T1, Neutrophil elastase (Homo sapiens) (UniProt P08246); experiment: Second-order rate constant for time-dependent inactivation of Human Leukocyte Elastase for 15 min
T1 sequence (whole entry): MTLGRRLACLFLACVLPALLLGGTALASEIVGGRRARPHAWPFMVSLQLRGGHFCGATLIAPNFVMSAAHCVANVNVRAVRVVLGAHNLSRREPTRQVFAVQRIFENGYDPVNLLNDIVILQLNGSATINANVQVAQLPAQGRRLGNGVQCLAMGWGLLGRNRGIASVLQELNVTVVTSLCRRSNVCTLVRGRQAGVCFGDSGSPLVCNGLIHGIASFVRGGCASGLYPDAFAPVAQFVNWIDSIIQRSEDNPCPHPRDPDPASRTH
Summary of the method: (§1)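 Inactivation of HLE by inhibitor was followed over 15 min. The second-order rate constant was expressed as k_obs/[I] (M^-1 s^-1). Where inhibition was not time-dependent, Ki was instead calculated from the initial velocity.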

Neutrophil elastase = target: T2, Neutrophil elastase (Homo sapiens, UniProt P08246); experiment: In vitro inhibitory activity against human leukocyte elastase (HLE)
T2 sequence (P08246 whole entry): T1 sequence (whole entry)
Summary of the method: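 HLE at 1 μg/mL mixed with inhibitor, with enzyme activity read 2 min after mixing. IC50 (μM) is the inhibitor concentration that cuts HLE activity by 50%.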

[2] = target: T1, Neutrophil elastase (Homo sapiens); experiment: Second-order rate constant for time-dependent inactivation of HLE for 15 min; summary of the method: as §1
[3] = target: T1, Neutrophil elastase (Homo sapiens)

SMILES	k obs / 1 [1]	IC50 (Neutrophil elastase)	k obs / 1 [2]	k obs / 1 [3]
CO[C@H]1C(=O)N2C(C(=O)OC(C)(C)C)=C(CSc3nnnn3C)CS(=O)(=O)C12 (stereo partly specified)	15000 M⁻¹ s⁻¹	1620 nM		
CO[C@H]1C(=O)N2C(C(=O)OC(C)(C)C)=C(CSc3nc[nH]n3)CS(=O)(=O)C12 (stereo partly specified)	3500 M⁻¹ s⁻¹			
CO[C@H]1C(=O)N2C(C(=O)OC(C)(C)C)=C(CSc3nc(=O)c(=O)[nH]n3C)CS(=O)(=O)C12 (stereo partly specified)	8600 M⁻¹ s⁻¹	630 nM		
CO[C@H]1C(=O)N2C(C(=O)OC(C)(C)C)=C(COC(=O)C(C)(C)C)CS(=O)(=O)C12 (stereo partly specified)	15800 M⁻¹ s⁻¹			
CO[C@H]1C(=O)N2C(C(=O)OC(C)(C)C)=C(C[S+]([O-])c3ccccc3)CS(=O)(=O)C12 (stereo partly specified)		910 nM	16800 M⁻¹ s⁻¹	
CO[C@H]1C(=O)N2C(C(=O)OC(C)(C)C)=C(COC(=O)c3ccccc3)CS(=O)(=O)C12 (stereo partly specified)	32500 M⁻¹ s⁻¹			
CO[C@H]1C(=O)N2C3=C(COC3=O)CS(=O)(=O)C12 (stereo partly specified)	46 M⁻¹ s⁻¹	57800 nM		
CO[C@H]1C(=O)N2C(C(=O)OC(C)(C)C)=C(CSc3nnc[nH]3)CS(=O)(=O)C12 (stereo partly specified)		2400 nM		
CO[C@H]1C(=O)N2C(C(=O)OC(C)(C)C)=C(CSc3nccn3C)CS(=O)(=O)C12 (stereo partly specified)	1880 M⁻¹ s⁻¹	2330 nM		
CO[C@H]1C(=O)N2C(C(=O)OC(C)(C)C)=C(COC(N)=O)CS(=O)(=O)C12 (stereo partly specified)			10800 M⁻¹ s⁻¹	
CCOC(=S)SCC1=C(C(=O)OC(C)(C)C)N2C(=O)[C@H](OC)C2S(=O)(=O)C1 (stereo partly specified)	4300 M⁻¹ s⁻¹	1820 nM		
CO[C@H]1C(=O)N2C(C(=O)OC(C)(C)C)=C(CS(=O)(=O)c3ccccc3)CS(=O)(=O)C12 (stereo partly specified)		440 nM		
CO[C@H]1C(=O)N2C(C(=O)OC(C)(C)C)=C(COC(C)=O)CS(=O)(=O)C12 (stereo partly specified)		1330 nM		12700 M⁻¹ s⁻¹
C=CCC1=C(C(=O)OC(C)(C)C)N2C(=O)[C@H](OC)C2S(=O)(=O)C1 (stereo partly specified)	6100 M⁻¹ s⁻¹			
CO[C@H]1C(=O)N2C(C(=O)OC(C)(C)C)=C(CCl)CS(=O)(=O)C12 (stereo partly specified)	14900 M⁻¹ s⁻¹			
CO[C@H]1C(=O)N2C(C(=O)OC(C)(C)C)=C(COC(=O)CCC(=O)O)CS(=O)(=O)[C@H]12			13800 M⁻¹ s⁻¹	
CO[C@H]1C(=O)N2C(C(=O)OC(C)(C)C)=C(CSc3nnnn3CC(=O)O)CS(=O)(=O)C12 (stereo partly specified)	3700 M⁻¹ s⁻¹			
COCC1=C(C(=O)OC(C)(C)C)N2C(=O)[C@H](OC)C2S(=O)(=O)C1 (stereo partly specified)		1000 nM		
CO[C@H]1C(=O)N2C(C(=O)OC(C)(C)C)=C(CSc3nnc(C)s3)CS(=O)(=O)C12 (stereo partly specified)		2230 nM	7900 M⁻¹ s⁻¹	
CO[C@H]1C(=O)N2C(C(=O)OC(C)(C)C)=C(COC(=O)N[C@@H](Cc3ccccc3)C(=O)O)CS(=O)(=O)C12 (stereo partly specified)		130 nM	63900 M⁻¹ s⁻¹	
CO[C@H]1C(=O)N2C(C(=O)OC(C)(C)C)=C(C)CS(=O)(=O)C12 (stereo partly specified)			1630 M⁻¹ s⁻¹	
CO[C@H]1C(=O)N2C(C(=O)OC(C)(C)C)=C(COC(=O)NCc3ccccc3)CS(=O)(=O)C12 (stereo partly specified)	15100 M⁻¹ s⁻¹			
